Bioassay records as filed in PubChem.
The list is not random: actives were taken first. Their share in the collection is about 2%.
CAL PDZ FP-1: human CAL PDZ-peptide interaction inhibition; Q9HD26; purified CAL PDZ, TMR-peptide fluorescence polarization, 1 h; inhibition, % at 20 µM; 330,000 tested, 0.02% active; AID 504414;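 active = highest replicate inhibition of at least 40%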;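 note: plate controls were DMSO neutral control wells for no effect and unlabeled competitor peptide control wells for full effect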
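Test system: purified CerCALP PDZ construct; Compound dosing: one concentration, 20 µM compound; Also added: TMR-labelled reporter peptide T*-PRC34 bound in PDZ groove; Read-out: inhibition from polarization loss; Controls: unlabelled peptide and DMSO controls; Signal: FP readout, S and P plane fluorescence; Incubation: 1 h at RT.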
PKA-R2B activ: PKA-R2B complex activation; P22694+P31323; PKA-R2B holoenzyme dissociation, Cy5-IP20 fluorescence polarization; R2B truncated from residue 108, S112A mutant; 0% DMSO only, 100% 113 µM cGMP; 340,000 tested, 0.079% active; activation, % at 11.4 µM; AID 504700;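 active = activation above a cutoff set at the mean over all compounds plus 3 SD, cut at about 18% in these data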;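 note: higher means more holoenzyme dissociation and a rise in polarization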
CAL PDZ FP-2: inhibitors of human CAL PDZ peptide binding; Q9HD26; 300,000 tested, 0.92% active; inhibition, % at 24.9 µM; AID 602252; purified CAL PDZ, TMR-peptide fluorescence polarization, 1 h;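 active = mean inhibition of at least 30% with at least half of replicates also reaching 30%; inconclusive = no clear call, values can overlap the other calls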;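 note: 0% = DMSO neutral control and 100% = excess unlabeled competitor peptide PRC23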
PKA-R1A act: activators of PKA-R1A complex; activation, % at 11.4 µM; PKA-R1A dissociation, Cy5-IP20 fluorescence polarization; scaled: DMSO 0%, 113 µM cGMP 100%; 340,000 tested, 0.083% active;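 active = percent activation above the mean of all tested compounds plus 3 SD, cut at about 19% in these data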;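 note: higher means more PKAc released from R1A so a rise in polarization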
NTR1 ag: agonists of human neurotensin receptor NTR1; P30989; NTR1-U2OS beta-arrestin-GFP spot imaging, agonist mode; activation, % at 20 µM; 330,000 tested, 0.17% active;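 active = activation at or above 40% of the spot to cytoplasm intensity ratio, with at least 20 cells analyzed; inconclusive = wells under 20 cells, flagged as cytotoxic or low count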;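 note: 0% = DMSO without peptide and 100% = 100 nM NTR1 peptide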
dFosB act-1: enhances mouse delta FosB homodimer DNA binding | 340,000 tested, 0.99% active | P13346 | activation, % at 25 µM | purified delta FosB, TAMRA-CDK5 oligo fluorescence polarization; percent of positive-control signal above neutral wells | AID 493131;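 active = mean activation above about 17%, with every replicate also reaching it, limit read from the data, passing the limit was not always enough; inconclusive = only one of the two conditions met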
Target sequence (P13346 whole entry, looked up): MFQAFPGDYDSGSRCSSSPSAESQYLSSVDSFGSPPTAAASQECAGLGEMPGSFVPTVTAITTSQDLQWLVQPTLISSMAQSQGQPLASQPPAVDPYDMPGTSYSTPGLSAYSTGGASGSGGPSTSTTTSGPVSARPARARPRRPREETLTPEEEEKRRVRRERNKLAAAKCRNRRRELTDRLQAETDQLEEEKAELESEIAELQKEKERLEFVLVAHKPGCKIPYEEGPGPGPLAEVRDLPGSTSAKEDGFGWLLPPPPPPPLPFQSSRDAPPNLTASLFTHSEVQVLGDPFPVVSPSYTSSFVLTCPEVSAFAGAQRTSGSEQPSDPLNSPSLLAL
dFosB act-2: delta FosB (mouse) homodimer activation | shares compounds with dFosB act-1 | purified delta FosB, TAMRA-CDK5 oligo fluorescence polarization; normalised: neutral wells 0, positive control 100 | activation, % at 24.9 µM | 2,400 tested, under 10 active;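 active = highest replicate activation at or above 34% and every replicate reaching that threshold; inconclusive = meets only one of the two criteria; inactive = meets neither criterion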;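 note: higher polarization means more probe DNA bound by delta FosB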
* hit, by the source's call.

Results for Cc1ccccc1N1CCN(C2CCCN(C(=O)CSc3ccccn3)C2)CC1 (centres undefined) ?
PKA-R2B activ: -6; PKA-R1A act: 2

How did O=C(COC(=O)c1cc(=O)[nH]c2ccccc12)NCc1ccc(Cl)cc1 do in these assays?
CAL PDZ FP-1: -1; PKA-R2B activ: -3; CAL PDZ FP-2: -3; PKA-R1A act: -2; NTR1 ag: -1; dFosB act-1: 57*; dFosB act-2: 4

How did Cc1cccc(NC(=O)Cn2c(=O)n(CCC(=O)NC3CCCC3)c(=O)c3ccccc32)c1 do in these assays?
CAL PDZ FP-1: 1; PKA-R2B activ: -2; CAL PDZ FP-2: -1; PKA-R1A act: -2; NTR1 ag: -1; dFosB act-1: 42*; dFosB act-2: 1

Results for CCc1ccc(NC(=O)C(C)OC(=O)c2cc(=O)[nH]c3ccc(S(=O)(=O)Nc4ccc(F)cc4)cc23)cc1 (centres undefined) ?
CAL PDZ FP-1: -1; PKA-R2B activ: 9; CAL PDZ FP-2: -2; PKA-R1A act: 7; NTR1 ag: 18; dFosB act-1: 100*; dFosB act-2: -2

Results for CCNC(=O)CC1C(=O)N(c2ccc(C)cc2)C(=O)N1CCC(C)C (centres undefined) ?
CAL PDZ FP-1: -4; PKA-R2B activ: 9; CAL PDZ FP-2: -16; PKA-R1A act: -10; NTR1 ag: 1; dFosB act-1: 2

What do the screens show for `CCN1CCN(c2sc(S(C)(=O)=O)nc2S(=O)(=O)c2ccc(C)cc2)CC1`?
CAL PDZ FP-1: -1; PKA-R2B activ: -7; CAL PDZ FP-2: -4; PKA-R1A act: -15; NTR1 ag: -1; dFosB act-1: -5

Results for CC(C)Nc1ccc(C(CC(N)=O)NC(=O)c2ccc(Br)cc2)cc1[N+](=O)[O-] (centres undefined) ?
CAL PDZ FP-1: 0; PKA-R2B activ: -4; CAL PDZ FP-2: 4; PKA-R1A act: 0; NTR1 ag: 6; dFosB act-1: -6

How did Cc1cccc(NC(=O)CSc2nc(N)c(NC(=O)c3ccccc3F)c(=O)[nH]2)c1 do in these assays?
CAL PDZ FP-1: -2; PKA-R2B activ: 4; CAL PDZ FP-2: -5; PKA-R1A act: -9; NTR1 ag: 2; dFosB act-1: inconclusive

What do the screens show for `COc1ccc(NC(=O)c2cc(-c3ccc4c(c3)OCO4)on2)cc1`?
CAL PDZ FP-1: -1; PKA-R2B activ: -11; CAL PDZ FP-2: 0; PKA-R1A act: -15; NTR1 ag: -2; dFosB act-1: 26*; dFosB act-2: -1

Results for O=C(NCCC1=CCCCC1)C1CCC(CNc2nc(=S)[nH]c3ccccc23)CC1 (centres undefined) ?
CAL PDZ FP-1: 1; PKA-R2B activ: -4; PKA-R1A act: -8; NTR1 ag: 2; dFosB act-1: 23*; dFosB act-2: 2

What do the screens show for `CCCN1CCN(CCCNC(=O)CN2C(=O)COc3ccc(C(C)(C)C)cc32)CC1`?
PKA-R2B activ: -10; PKA-R1A act: 0

How did O=C1CCSc2c1ccc1ccccc21 do in these assays?
CAL PDZ FP-1: -1; PKA-R2B activ: -3; CAL PDZ FP-2: -4; PKA-R1A act: -6; dFosB act-1: 1

How did O=C(/C=C/c1ccccc1)Nc1nc(-c2ccncc2)cs1 do in these assays?
CAL PDZ FP-1: 0; PKA-R2B activ: -4; CAL PDZ FP-2: 6; PKA-R1A act: -8; NTR1 ag: 0; dFosB act-1: 17*; dFosB act-2: -9

What do the screens show for `Cc1nn(Cc2ccc(Cl)cc2)c(C)c1NC(=O)c1cc(-c2ccc3c(c2)OCO3)on1`?
PKA-R2B activ: 3; CAL PDZ FP-2: -8; PKA-R1A act: -7; NTR1 ag: 5; dFosB act-1: 58*; dFosB act-2: 7

How did NC(N)=NS(=O)(=O)c1ccc(N/C=C/C(=O)c2ccc(Cl)c(Cl)c2)cc1 do in these assays?
CAL PDZ FP-1: 0; PKA-R2B activ: 1; CAL PDZ FP-2: 1; PKA-R1A act: -4; NTR1 ag: 18; dFosB act-1: 46*; dFosB act-2: 4

What do the screens show for `Cc1ccc(S(=O)(=O)N2CCCN(C(=O)c3ccc(-n4nccc4C)cc3)CC2)cc1`?
CAL PDZ FP-1: -2; PKA-R2B activ: -7; CAL PDZ FP-2: -7; PKA-R1A act: -13; NTR1 ag: 3; dFosB act-1: -9

Results for COc1ccc2cc(/C=N/NC(=O)c3ccc(CN(c4cccc(Cl)c4Cl)S(C)(=O)=O)cc3)c(Cl)nc2c1 ?
CAL PDZ FP-1: -1; PKA-R2B activ: -5; PKA-R1A act: -6; NTR1 ag: 6; dFosB act-1: 46*; dFosB act-2: inconclusive

Results for O=S(=O)(c1cccs1)N1CCCCC1 ?
PKA-R2B activ: -16; PKA-R1A act: -3

What do the screens show for `O=C(Cn1ncn2c(cc3ccccc32)c1=O)NCCCc1ccccc1`?
CAL PDZ FP-1: -1; PKA-R2B activ: -9; CAL PDZ FP-2: 2; PKA-R1A act: 6; NTR1 ag: 1; dFosB act-1: 48*; dFosB act-2: 1

How did O=C1C2C3C=CC(C4CC34)C2C(=O)N1CCCCN1CCN(c2ccc(F)cc2)CC1 (centres undefined) do in these assays?
CAL PDZ FP-1: -1; PKA-R2B activ: 10; CAL PDZ FP-2: 1; PKA-R1A act: 13; NTR1 ag: 1; dFosB act-1: -11

How did COc1ccc(C2CC(=O)C=C3c4ccc(OC)cc4CCC32)cc1 (centres undefined) do in these assays?
PKA-R2B activ: -3; PKA-R1A act: -4

How did Cc1cc(OC(C)C(=O)N2CCN(c3ccccc3)CC2)c2c(C)c(C)c(=O)oc2c1 (centres undefined) do in these assays?
CAL PDZ FP-1: 0; PKA-R2B activ: -2; CAL PDZ FP-2: 7; PKA-R1A act: -9; NTR1 ag: 7; dFosB act-1: -4

What do the screens show for `COc1cc2c(C(=O)NC3CCCCCC3)cn(C)c(=O)c2cc1OC`?
CAL PDZ FP-1: -1; PKA-R2B activ: -1; CAL PDZ FP-2: -3; PKA-R1A act: -3; NTR1 ag: -2; dFosB act-1: 1

How did Cc1csc2ncnc(NNC(=O)c3ccc(Cl)cc3)c12 do in these assays?
CAL PDZ FP-1: 0; PKA-R2B activ: -7; CAL PDZ FP-2: 4; PKA-R1A act: 0; NTR1 ag: 1; dFosB act-1: 28*; dFosB act-2: 2

Results for COc1ccc(CNC(=O)C2(CC3CC(c4ccccc4)=NO3)CCN(C(=O)C3CCCC3)CC2)cc1 (centres undefined) ?
CAL PDZ FP-1: -2; PKA-R2B activ: 4; CAL PDZ FP-2: -3; PKA-R1A act: 0; NTR1 ag: 1; dFosB act-1: -3
